Bioassay records from PubChem.
procasp7 counter = procaspase-7 activators, primary screen, counter-screen for procaspase-3 activator project, biochemical, absorbance, HTS, human | recombinant procaspase-7, Ac-DEVD-pNA absorbance 405 nm; D23A/D198A/D206A triple mutant, cannot self-cleave; scale: DMSO 0, 5 µM enzyme 100 | AID 463210, 2010 | 0.093% of 330,000 active | Caspase-7 (Homo sapiens), P55210 | activation, % at 8.5 µM;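 active means percent activation above the screen-wide mean plus 3 SD, cut at about 25% in these data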
Target sequence (P55210 whole entry D23A/D198A/D206A): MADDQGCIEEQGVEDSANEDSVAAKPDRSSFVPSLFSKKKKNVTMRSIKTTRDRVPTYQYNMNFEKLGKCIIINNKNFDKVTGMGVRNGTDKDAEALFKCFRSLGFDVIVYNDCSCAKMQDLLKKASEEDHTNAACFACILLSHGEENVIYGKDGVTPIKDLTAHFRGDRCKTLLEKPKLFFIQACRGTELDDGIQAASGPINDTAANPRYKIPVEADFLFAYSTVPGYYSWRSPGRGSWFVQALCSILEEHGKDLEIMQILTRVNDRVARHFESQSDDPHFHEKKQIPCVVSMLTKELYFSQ
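Detection: p-Nitroaniline absorbance at 405 nm, read at 0 and 120 min; system: Uncleavable procaspase-7 mutant enzyme; evaluation: % activation from two-timepoint absorbance difference, scaled to controls; times: 1 h enzyme–compound preincubation and 2 h substrate reaction, both 25 °C; buffer or medium: Zinc-free HEPES pH 7.4 with 300 mM NaCl, 0.01% Triton X-100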
IDE inh = human IDE inhibitors in live cells, primary screen, fluorescence polarization, HEK cells, FAbetaB substrate. FAbetaB cleavage. 0.41% of 320,000 active. inhibition, % at 5.59 µM. Insulin-degrading enzyme (Homo sapiens), P14735. AID 434962, 2010;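 active means percent inhibition above the average of all tested compounds plus 3 SD, set per screening campaign, cut at about 16% in these data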;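 further: IDE supplied by intact live HEK cells; FP after avidin binding of uncleaved biotin substrate so inhibition keeps polarization high; 0% = DMSO wells and 100% = 60 µM reference IDE inhibitor Ii1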
IDE cell activ = human IDE activators in live cells, primary screen, fluorescence polarization, HEK cells, FAbeta-B substrate | FAbeta-B cleavage; 0% vehicle, 100% cell-free pure enzyme wells | activation, % at 5.96 µM | 0.073% of 340,000 active | AID 493087, 2011;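 active means activation above the mean of all tested compounds plus 3 SD, set per screening campaign, cut at about 17% in these data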
UBC13 polyUb = UBC13 polyubiquitin chain formation inhibitors, primary screen, biochemical, TR-FRET, uHTS; Ubiquitin-conjugating enzyme E2 N (Homo sapiens), P61088; inhibition, % at 20 µM; 0.47% of 330,000 active; AID 485273, 2010; in the data active means inhibition above about 45%, passing the limit was not always enough
Target sequence (P61088 whole entry, looked up): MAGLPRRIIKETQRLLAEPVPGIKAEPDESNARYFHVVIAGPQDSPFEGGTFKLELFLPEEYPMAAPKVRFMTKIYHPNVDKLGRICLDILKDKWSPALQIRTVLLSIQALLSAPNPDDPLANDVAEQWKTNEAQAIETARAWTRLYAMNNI
procasp3 activ = activators of human procaspase-3 D3A mutant, primary screen, biochemical, absorbance, PC-3 D3A mutant, single concentration. Caspase-3 (Homo sapiens), P42574. recombinant procaspase-3 D3A, Ac-DEVD-pNA absorbance 405 nm. activation, % at 8.5 µM. 0.11% of 330,000 active. AID 463141, 2010;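 active means activation above the mean of all tested compounds plus 3 SD, cut at about 21% in these data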;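 further: 0% = DMSO alone and 100% = DMSO wells spiked with extra 5 µM PC-3 D3A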
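Assay system – Procaspase-3 D3A mutant, all three cleavage aspartates alanine · Controls – DMSO-only low control, 5 µM PC-3 D3A high control · Schedule – 1 h compound preincubation, 2 h substrate hydrolysis at 25 °C · Signal – 405 nm absorbance of p-nitroaniline, reads at 0 and 120 min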
PHOSPHO1 inh = PubChem AID 1565; Phosphoethanolamine/phosphocholine phosphatase (Homo sapiens), Q8TCT1; recombinant PHOSPHO1, absorbance phosphatase assay; inhibition, % at 13.3 µM; 1.1% of 290,000 active; in the data active means inhibition above about 60%
IDE inh confirm = human IDE inhibitors in live cells, confirmation, fluorescence polarization, HEK cells, FAbetaB substrate; shares compounds with IDE inh; FAbetaB cleavage; inhibition, % at 5.59 µM; 51% of 1,200 active; AID 435028, 2010;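 active means mean inhibition across triplicate wells above the cutoff set by the earlier primary insulin-degrading enzyme screen, cut at about 16% in these data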;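 further: 0% = DMSO wells and 100% = 60 µM reference IDE inhibitor Ii1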
HEK cytotox = cytotoxicity in HEK cells, cytotoxicity control for IDE inhibitor project, cell-based, luminescence. HEK293 cytotoxicity, ATP luminescence. inhibition, % at 5.59 µM. shares compounds with IDE inh. 28% of 1,200 active; in the data active means inhibition above about 22%;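 further: 0% = vehicle wells and 100% = reference cytotoxic drug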
IDE FP artifact = fluorescent or optically active artefacts, dose response, artefact control for IDE inhibitor project, biochemical, fluorescence polarization; shares compounds with IDE inh; FP counterscreen for fluorescent artifacts, IDE probe project; IC50, µM; 30 tested, under 10 active; AID 588718, 2011; call rule not given here
Numbers without * were called inactive; . = no result shown. This is a sample that favours compounds with a hit; in the whole collection about 1.9% have one here.

SMILES	procasp7 counter	IDE inh	IDE cell activ	UBC13 polyUb	procasp3 activ	PHOSPHO1 inh	IDE inh confirm	HEK cytotox	others
COc1ccc(NC(=O)c2sc3nc(-c4cccnc4)ccc3c2N)cc1OC	2	19*	-4	-8	-4	-1	13	18
CC(C)CC[n+]1ccccc1/C=C/c1ccc(N(C)C)cc1	-8	37*	-12	-329	-4	14	69*	101*
CC(=O)N[C@@H](Cc1c[nH]c2ccccc12)C(=O)OCc1cc(C(F)(F)F)cc(C(F)(F)F)c1	-1	7	8	17	-4	.	.	.
Cc1cccc(OCC(=O)NCC(=O)N/N=C/c2c(C)[nH]c3ccccc23)c1	-7	16*	0	6	-5	35	0	17
OC1(c2cccc(C(F)(F)F)c2)CCN(c2ncnc3c2[nH]c2ccccc23)CC1	-6	19*	-10	8	2	.	7	35*
Cc1ccc(S(=O)(=O)N2CCOCC2)cc1NC(=O)COC(=O)c1cnc(Cl)c(Cl)c1	.	.	-2	3	.	.	.	.
O=C(C1=C[C@H](C2CCCCC2)C[C@H](OCc2ccc(CO)cc2)O1)N1CCN(Cc2ccccc2)CC1	7	7	0	5	-5	32	.	.
CCOc1ccc(CCNC(=O)COC(=O)c2cc([N+](=O)[O-])ccc2N2CCOCC2)cc1OCC	-11	-1	1	-11	-7	43	.	.
COc1cccc(-c2nn(Cc3ccccc3)cc2CO)c1	-6	9	-1	2	-1	2	.	.
CCc1ccc(C(=O)/C=C2\Sc3ccccc3NC2=O)cc1	-1	18*	-2	-9	3	4	2	9
CCOC(=O)CC(=O)CSc1ccc2nnc(-c3cccc(F)c3)n2n1	0	1	4	9	-1	44	.	.
C=CCc1cc(/C=C2/NC(=S)NC2=O)cc(OC)c1O	-13	36*	-48	-44	-19	-26	88*	8
N#C/C(=C\c1ccc(O)c(O)c1)C(=O)Nc1ccccc1	-12	26*	-43	-54	-6	.	50*	10
O=C(O)CCCN1C(=O)/C(=C/C=C/c2ccco2)SC1=S	-31	4	1	44	-11	6	.	.
Cc1ccc(-n2sc3ccccc3c2=O)cc1	-36	97*	-51	-11	-28	56	32*	99*
CCC(=O)Nc1cccc(C2=NOC3(C2)C[C@@H](C(N)=O)N(C(=O)c2ccccc2C(=O)c2ccccc2)C3)c1 (stereo partly specified)	-4	-1	0	-8	2	31	.	.
CC(=O)c1cc2c(C)c(C(=O)c3ccccc3)oc2cc1O	-9	35*	-63	1	-9	-12	87*	15
CCN1C(=O)/C(=C/C=C2/CCCN2C)OC1=S	-15	19*	-30	-15	-15	25	26*	10
CCC(=O)/C=C1/Sc2ccccc2N1CC	-25	0	-3	1	-21	1	.	.
